PglD inh = blocks C. jejuni PglD acetyltransferase activity | purified PglD enzyme, DTNB colorimetric CoA detection | inhibition, % at 12.5 µM | actives 0.098% (n = 360,000) | AID 602405; in the data active means inhibition above about 16%, passing the limit was not always enough; inconclusive means no clear call, values can overlap the other calls
DENV2 CPE = DENV2-induced cell death inhibition; AID 651640; DENV2-infected cells, cytopathic effect rescue, plate reader; actives 1.7% (n = 350,000); CPE inhibition, % at 9.99 µM; in the data active means CPE inhibition above about 20%, passing the limit was not always enough; inconclusive means no clear call, values can overlap the other calls; tested in BHK-21 cells
ERAP1 inh = inhibitors of human ERAP1 aminopeptidase | recombinant ERAP1, Leu-AMC fluorescence, 60 min | inhibition, % at 10.7 µM | actives 0.15% (n = 340,000) | AID 652197;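 active means mean replicate inhibition of at least 30%, or all replicates individually reaching that 30% level; inactive means mean below 30% and not every replicate reaching it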
E-selectin induc = E-selectin induction on HUVECs | HUVEC E-selectin immunofluorescence imaging; normalized: neutral wells 0, TNF-alpha wells 100 | P16581 | actives 0.37% (n = 260,000) | activation, % at 7.58 µM;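 active means mean E-selectin-positive cell signal at least 10% of the positive control, reached in at least 60% of replicates, without over 20% cell loss; inconclusive means no rule given, readout overlaps actives, possibly toxicity-flagged; inactive means the rest, including those meeting only one limit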
Target sequence (P16581 whole entry, looked up): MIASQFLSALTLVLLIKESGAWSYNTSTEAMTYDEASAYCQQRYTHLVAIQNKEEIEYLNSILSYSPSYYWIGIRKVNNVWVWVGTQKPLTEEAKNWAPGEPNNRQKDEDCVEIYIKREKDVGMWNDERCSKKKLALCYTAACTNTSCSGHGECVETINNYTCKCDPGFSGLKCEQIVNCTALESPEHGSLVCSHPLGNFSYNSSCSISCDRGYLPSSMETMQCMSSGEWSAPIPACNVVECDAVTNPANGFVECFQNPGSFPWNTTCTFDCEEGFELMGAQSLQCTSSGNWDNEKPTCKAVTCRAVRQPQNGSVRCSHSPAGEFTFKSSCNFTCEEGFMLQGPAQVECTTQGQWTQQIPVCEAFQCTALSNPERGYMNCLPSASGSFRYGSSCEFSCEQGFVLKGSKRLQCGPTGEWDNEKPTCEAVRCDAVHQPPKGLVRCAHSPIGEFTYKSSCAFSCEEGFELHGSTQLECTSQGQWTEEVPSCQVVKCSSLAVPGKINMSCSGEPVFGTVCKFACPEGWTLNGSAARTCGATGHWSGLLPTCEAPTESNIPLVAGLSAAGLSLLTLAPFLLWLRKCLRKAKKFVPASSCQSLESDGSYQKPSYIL
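Read-out: % PE-positive cells | Test system: HUVEC | Doses: One compound dose added by pin transfer | Buffer or medium: EGM-2 over gelatin coat | Signal: Immunofluorescence imaging | Benchmarks: TNF-alpha, DMSO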
SIRT5 inh = blocks human SIRT5 desuccinylation of peptide | Purified SirT5, succinyl-peptide AMC, trypsin-coupled fluorescence | Q9NXA8 | AID 652115 | actives 1.1% (n = 330,000) | inhibition, % at 15 µM; in the data active means inhibition above about 15%; inconclusive means no clear call, values can overlap the other calls
Large screens that a line does not name were inactive; ! = not active in a repeat. A selection: hits, their analogues and other compounds. The true share with any hit is near 2.5%.

Cc1noc(C)c1S(=O)(=O)Nc1ccc2c(c1)C(=O)N([C@@H](C)CO)C[C@@H](C)[C@H](CN(C)Cc1ccc3c(c1)OCO3)OCCCC[C@H](C)O2	none
Cc1ccc(OCC(=O)NCCS(=O)(=O)N2CCN(c3ccccc3)CC2)cc1	none
CO[C@@H]1CN(C)C(=O)c2cc(NC(=O)C3CCC3)ccc2OC[C@H](C)NC[C@@H]1C	none
C[C@H]1CN([C@@H](C)CO)S(=O)(=O)c2ccc(C#CC3CCCC3)cc2O[C@@H]1CN(C)Cc1cccnc1	SIRT5 inh 17
C[C@H](CO)N1C[C@H](C)[C@@H](CN(C)Cc2cccnc2)Oc2cc(Br)ccc2S1(=O)=O	DENV2 CPE 45!
CSc1ccc(C=NNc2ccc(S(=O)(=O)Nc3ccccc3C(=O)O)cc2[N+](=O)[O-])cc1	none
COC(=O)Cc1[nH]c(=O)[nH]c1C(=O)OC	none
CN(CC(=O)Nc1ccccc1Cl)C(=O)COC(=O)c1cccs1	DENV2 CPE 57 (no result: E-selectin induc)
CCCNC(=O)N1CC2(CN(S(=O)(=O)c3cccc(OC)c3)C2)c2c(n(C)c3cc(OC)ccc23)[C@H]1CO	DENV2 CPE 40.6 (no result: PglD inh, ERAP1 inh, SIRT5 inh)
O=C(C1CC1)N1CC[C@@H]2[C@H](CO)Nc3ccc(C#Cc4ccccc4F)cc3[C@@H]21	none (no result: ERAP1 inh, SIRT5 inh)
Cc1cccc(C(=O)c2ccccc2C(=O)O)c1O	none (no result: DENV2 CPE, ERAP1 inh, E-selectin induc, SIRT5 inh)
Cc1ccc(-n2cnc3sc(C)c(C)c3c2=O)cc1	none
CCNC(=O)COC(=O)c1cc(=O)[nH]c2ccccc12	none (no result: DENV2 CPE, ERAP1 inh, E-selectin induc, SIRT5 inh)
C[C@@H]1CCCCO[C@H](CN(C)S(=O)(=O)c2ccccc2)[C@@H](C)CN([C@@H](C)CO)C(=O)c2cc(NC(=O)c3ccncc3)ccc2O1	DENV2 CPE 83 (no result: E-selectin induc)
COCCNC(=O)C1(C)CCN(C(=O)c2cc(C(C)(C)C)nn2C)C1 (stereo unspecified)	DENV2 CPE 38 (no result: SIRT5 inh)
COc1ccccc1C(=O)Nc1ccc2c(c1)CN(Cc1cnc(C)s1)CC2	DENV2 CPE 33
COc1ccc(NC(=O)N(C)C[C@H]2Oc3c(NS(=O)(=O)c4cn(C)cn4)cccc3C(=O)N([C@H](C)CO)C[C@@H]2C)cc1	none
O=C(OCC(=O)c1c[nH]c2ccccc12)c1cncc(Br)c1	none (no result: E-selectin induc)
COc1ccc2nc(SC(C)C(=O)NC3CCCC3)[nH]c2c1 (stereo unspecified)	DENV2 CPE 64 (no result: PglD inh)
Cc1ccc(-c2cccc(C3CC=CC4C3C(=O)N(Cc3ccccc3)C4c3ccc(C(F)(F)F)cc3)c2)cc1 (stereo unspecified)	DENV2 CPE 93
COc1ccc(OCC(=O)NNC(=O)c2cccs2)cc1	none (no result: DENV2 CPE, ERAP1 inh, E-selectin induc, SIRT5 inh)
Cc1ccc(S(=O)(=O)Nc2ccc3c(c2)CC(=O)N([C@@H](C)CO)C[C@H](C)[C@H](CN(C)Cc2ccc(-c4ccccc4)cc2)O3)cc1	DENV2 CPE inconclusive, SIRT5 inh 18
N#C[C@@H]1[C@@H](c2ccc(C#Cc3ccc(F)cc3)cc2)[C@H](CO)N1C(=O)C1CCCC1	DENV2 CPE 23
CCCCCCN1CCN(C2CN(C3CCCCC3)S(=O)(=O)C2)CC1 (stereo unspecified)	SIRT5 inh 38.7
Cc1noc(C)c1S(=O)(=O)Nc1ccc2c(c1)C(=O)N([C@@H](C)CO)C[C@H](C)[C@H](CN(C)Cc1ccc(C(F)(F)F)cc1)OCCCC[C@H](C)O2	none
C[C@H]1CN([C@@H](C)CO)C(=O)c2cccc(NS(=O)(=O)c3cccs3)c2O[C@@H]1CN(C)Cc1ccc(C(=O)Nc2ccccc2N)cc1	E-selectin induc 392.0 (no result: PglD inh)
O=C1CCCCC(=O)[C@H](O)C[C@H](c2ccccc2)O1	none (no result: PglD inh)
Cc1ccc(-c2c[n+](CC(=O)c3ccc(Br)cc3)c3n2CCCCC3)cc1	none (no result: PglD inh, E-selectin induc)
O=C1NC[C@H](CCCCN2C[C@H](Cc3ccccc3)N(CCC3CCCCC3)C(=O)C2=O)N(CCC2CCCCC2)C1=O	none (no result: PglD inh, ERAP1 inh, SIRT5 inh)
c1ccc2c(C[C@@H]3CNCCN3CCCCC3CCCCC3)cccc2c1	DENV2 CPE 24
O=C(CCc1c[nH]c2ccccc12)OCc1cccc([N+](=O)[O-])c1	DENV2 CPE 27
COCCCNC(=O)C[C@H]1C[C@H](C(=O)N(C(C)C)C(C)C)[C@@]2(C)c3[nH]c4cc(CCC(=O)N(C)C)ccc4c3CCN2C1=O	DENV2 CPE 36.8 (no result: E-selectin induc)
COc1ccc(C(=O)NC2CC3CCCC(C2)N3Cc2ccccc2)c(OC)c1 (stereo unspecified)	SIRT5 inh 24 (no result: E-selectin induc)
CCOc1cc2[nH]c(=S)n(Cc3ccc(C(=O)NCCCN(CC)CC)cc3)c(=O)c2cc1OCC	none
C[C@H]1CN([C@@H](C)CO)C(=O)Cc2cc(NC(=O)Nc3cccc4ccccc34)ccc2O[C@H]1CN(C)C	none
OC[C@H]1O[C@H](OCCc2ccc(O)cc2)[C@H](O)[C@@H](O)[C@@H]1O	none (no result: ERAP1 inh, SIRT5 inh)
O=C(c1ccccc1[N+](=O)[O-])N1CCN(c2ccc(N3CCOCC3)nn2)CC1	E-selectin induc 58 (no result: DENV2 CPE)
C[C@@H]1CN([C@@H](C)CO)C(=O)c2cc(NS(=O)(=O)c3cccs3)ccc2O[C@@H](C)CCCCO[C@H]1CN(C)Cc1ccncc1	none
CC(C)CC(=O)N1CCN(Cc2ccccc2[N+](=O)[O-])CC1	SIRT5 inh 32 (no result: PglD inh, E-selectin induc)
COCc1cc(C)nc(Sc2nc3c(c(=O)n(C)c(=O)n3C)n2C)c1C#N	ERAP1 inh 31
Cc1ccc(S(=O)(=O)N2C[C@@H](C)[C@]3(C2)[C@H](O)[C@H](OC(=O)NCc2ccco2)C[C@H]2C(=O)N(c4ccccc4)C(=O)[C@H]23)cc1	SIRT5 inh 22
C[C@@H]1CN([C@H](C)CO)C(=O)c2cccc(NC(=O)c3ccncc3)c2O[C@H]1CN(C)Cc1ccc(C(=O)Nc2ccccc2N)cc1	none
CN(C)C(=O)[C@@H]1[C@@H](CO)[C@@H]2Cn3c(ccc(-c4ccccc4)c3=O)[C@@H]2N1Cc1ccccc1	SIRT5 inh 23
CC(C)c1ccc(Nc2ncc3c(n2)CCN(C(=O)Nc2ccc(F)c(Cl)c2)C3)cc1	DENV2 CPE 20
C[C@H]1CN([C@@H](C)CO)C(=O)Cc2cc(NC(=O)Nc3ccc(F)cc3)ccc2O[C@H]1CN(C)C(=O)Nc1ccc(F)cc1	SIRT5 inh 16
COc1ccc(NC(=O)N(C)C[C@H]2Oc3ccc(NS(=O)(=O)c4ccc(Cl)cc4)cc3C(=O)N([C@@H](C)CO)C[C@@H]2C)cc1	none
Fc1cnc(N2CCOCC2)nc1N1CCc2ccccc21	none (no result: DENV2 CPE, ERAP1 inh, E-selectin induc, SIRT5 inh)
Cc1c(Cl)cccc1NC(=O)CNC(=O)C1CC(=O)N(C2CCCC2)C1 (stereo unspecified)	DENV2 CPE 88
CS(=O)(=O)N1CC2(C1)[C@H](c1ccccc1)[C@@H](CO)N2CCC(F)(F)F	none (no result: PglD inh)
COc1cc(C(=O)N2CCN(C3CCCCC3)CC2)cc(OC)c1OC	none (no result: E-selectin induc)
O=C(Nc1ccc(C(=O)O)cc1)Nc1ccc([N+](=O)[O-])cc1	none
FC(F)(F)c1cnc(N2CCSCC2)c(Cl)c1	DENV2 CPE inconclusive (no result: PglD inh, E-selectin induc)
C[C@H]1CCCCO[C@@H](CN(C)C(=O)C2CCCCC2)[C@@H](C)CN([C@@H](C)CO)C(=O)c2cc(NC(=O)Nc3ccc(F)cc3)ccc2O1	none

Screens: PubChem, Broad Institute
